Source: PubChem BioAssay
The list is not random: actives were taken first. Their share in the collection is about 2.1%.
Xi reactivation – reactivates the inactive X chromosome in mouse fibroblasts; XiGFP mouse fibroblasts, % GFP-positive cells imaging, 3 d; cells co-treated with 5-aza-dC sensitizer; scaled so ellipticine positive control = 100%; activation, % at 7.58 µM; 360,000 compounds, 0.055% hits; AID 743238;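 active means mean normalized replicate activation at least 10% and every replicate at or above 10%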
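System: XiGFP fibroblasts, SV40-immortalized. Medium: DMEM plus 5-aza-dC sensitizer. Doses: single point. Timing: 3 d treatment, 15 min room-temperature fixation. Control set: ellipticine 6 µM.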
DENV2 CPE rescue – protects cells from dengue virus 2 cytopathic effect. DENV2-infected cells, cytopathic effect rescue, plate reader. CPE inhibition, % at 9.99 µM. 350,000 compounds, 1.7% hits; in the data active means CPE inhibition above about 20%, passing the limit was not always enough; tested in BHK-21 cells
Cneo AK release – Cryptococcus neoformans lysis via adenylate kinase release; C. neoformans lysis, adenylate kinase release luminescence, 4 h; normalised: neutral wells 0, clomiphene wells 100; lysis activity, % at 15 µM; 360,000 compounds, 0.2% hits; AID 651654;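 active means mean lysis activity across replicates of at least 80%, whatever share of replicates individually reach that level; inactive means mean lysis activity below 80%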
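Test system: log-phase Cryptococcus neoformans yeast cells. Input: 5 × 10^6 yeast cells/mL. Medium: fresh YPD growth medium. Doses: single dose. Incubation: static 4 h at 37 °C with compound, 1 h detection. Measured by: luminescent adenylate kinase detection reagent. Read-out: signal increase indicating cell lysis. Benchmarks: Clomiphene.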
C2C12 statin – suppression of simvastatin myotoxicity; 330,000 compounds, 0.78% hits; AID 602340; rescue of ATP level, % at 7.49 µM; C2C12 myotubes + simvastatin, ATP luminescence, 48 h; scaled: DMSO 0, geranylgeraniol control 100;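 active means mean ATP rescue above about 67%, or every replicate alone reaching that limit, limit read from the data, passing the limit was not always enough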;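 further: myotubes were challenged with 10 µM simvastatin during compound exposure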
A number is an active result; n = inactive; u = inconclusive; x = no result given.

SMILES	Xi reactivation	DENV2 CPE rescue	Cneo AK release	C2C12 statin
O=C1NC(=O)/C(=C/c2cc3c(cc2Br)OCO3)S1	n	22	n	n
C[C@@H]1CN([C@H](C)CO)C(=O)c2cc(NC(=O)Nc3ccc(F)cc3)ccc2O[C@@H](C)CCCCO[C@@H]1CN(C)S(=O)(=O)c1cccs1	n	21	n	n
CNC[C@H]1OCCCC[C@H](C)Oc2ccc(NS(C)(=O)=O)cc2C(=O)N([C@@H](C)CO)C[C@@H]1C	n	n	n	n
Cc1ccc(S(=O)(=O)Nc2ccc3c(c2)C(=O)N([C@@H](C)CO)C[C@@H](C)[C@@H](CN(C)Cc2ccc(C(F)(F)F)cc2)OCCCC[C@H](C)O3)cc1	n	n	n	x
C[C@@H]1CN([C@H](C)CO)C(=O)c2cc(NC(=O)Nc3ccc(C(F)(F)F)cc3)ccc2O[C@H]1CN(C)Cc1ccncc1	n	32.8	n	n
O=S(=O)(N[C@@H]1CCCN(Cc2ccc(OCCO)cc2)C1)c1cc(Cl)ccc1Cl	x	n	n	x
CN1C(=O)c2cc(NC(=O)Cc3cccs3)ccc2OC[C@H]2O[C@H](CC(=O)O)CC[C@@H]21	n	n	n	n
C[C@H]1CN([C@@H](C)CO)C(=O)c2c(c3ccccc3n2C)-c2ccccc2CO[C@@H]1CN(C)C(=O)c1cc(Cl)cc(Cl)c1	n	n	x	x
CCOc1ccc2nc(NC(=O)CN3CCN(CC)CC3)sc2c1	n	44.2	n	n
COc1ccccc1NC(=O)N[C@@H]1C=C[C@H](CC(=O)NCc2ccc(Cl)c(Cl)c2)O[C@@H]1CO	n	n	n	n
CC(C)N1C(=O)C2(OCCCO2)c2cc(Br)ccc21	n	n	84.4	n
C[C@H](CO)N1C[C@H](C)[C@H](CN(C)C(=O)CCCN(C)C)OCc2cn(nn2)CCCC1=O	n	n	n	n
C[C@@H]1CN([C@@H](C)CO)S(=O)(=O)c2ccc(-c3cccnc3)cc2O[C@H]1CN(C)C(=O)C1CCC1	n	u	n	n
C[C@H](NC(=O)[C@H]1[C@H](CO)[C@H]2Cn3c(cccc3=O)[C@H]2N1CC1CCCC1)c1ccccc1	n	n	n	n
CC(C)Oc1ccc(C2CC(=O)NC3=C2C(=O)CCC3)cc1 (stereo not given)	x	x	n	x
CC(C)C#Cc1ccc([C@@H]2[C@H](CO)N3CCCCN(C(=O)c4ccc5c(c4)OCO5)C[C@@H]23)cc1	n	n	111	x
C[C@@H]1CN([C@@H](C)CO)C(=O)c2cc(NS(=O)(=O)c3ccc(F)cc3)ccc2O[C@@H](C)CCCCO[C@H]1CN(C)Cc1ccc(C(F)(F)F)cc1	n	n	n	x
Cc1cc(NC(=O)Nc2cc(C)nn2-c2ccccc2)n(-c2ccccc2)n1	x	x	n	n
C[C@H]1CN([C@@H](C)CO)S(=O)(=O)c2ccc(C#CC3CCCC3)cc2O[C@H]1CN(C)C	n	32	n	n
CC(NC(=O)C1CC=CCC1C(=O)O)C1CC2CCC1C2 (stereo not given)	x	x	n	98
Cc1ccc(S(=O)(=O)Nc2ccc3c(c2)CC(=O)N([C@@H](C)CO)C[C@@H](C)[C@H](CN(C)S(=O)(=O)c2c(C)noc2C)O3)cc1	n	n	n	n
CC(=O)N1[C@H](CO)[C@H](c2ccccc2)C12CN(Cc1nccs1)C2	n	n	x	x
O=C(CSc1nnc(-c2ccncc2)n1Cc1ccco1)Nc1ccccc1F	n	n	n	x
CC(=O)Nc1sc2c(c1C#N)CCC(C)C2 (stereo not given)	n	n	n	111.1
C[C@@H]1CN([C@@H](C)CO)C(=O)c2cc(C#Cc3ccccn3)cnc2O[C@H]1CN(C)Cc1ccccc1	n	x	x	n
SMILES	Xi reactivation	DENV2 CPE rescue	Cneo AK release	C2C12 statin
Cc1nnc(N2C(=O)C(O)=C(C(=O)c3ccco3)C2c2ccc(C(C)(C)C)cc2)s1 (stereo not given)	x	x	n	116.7
C[C@@H]1CN([C@H](C)CO)C(=O)c2cc(C3=CCCCC3)cnc2O[C@@H]1CN(C)Cc1ccccc1F	n	n	n	114.7
COCC#Cc1ccc([C@H]2[C@H]3CN(S(=O)(=O)c4ccc(OC)cc4)CCCCN3[C@H]2CO)cc1	n	45	n	n
CC(C)(C)NC(=O)CSc1nnc(-c2ccccc2)c(-c2ccccc2)n1	x	x	n	n
O=C(NCC(c1ccco1)N1CCc2ccccc21)c1c(F)cccc1F (stereo not given)	n	63.5	n	n
C[C@H](CO)N1C[C@H](C)[C@@H](CN(C)CC2CCCCC2)Oc2c(NC(=O)Nc3ccc(C(F)(F)F)cc3)cccc2C1=O	n	n	n	n
C[C@@H]1CN([C@H](C)CO)C(=O)c2cc(NC(=O)Nc3ccc(F)cc3)ccc2O[C@@H](C)CCCCO[C@H]1CN(C)C(=O)NC1CCCCC1	n	21	n	x
Cc1c(/C=N/NC(=O)CNc2ccccc2)c2ccccn2c1C(=O)c1ccc(Cl)cc1	n	x	n	x
Cc1oc(-c2ccc(Cl)cc2)[n+]([O-])c1C	x	x	n	76
COc1ccc(C(C)=O)cc1CSc1nnc(Nc2ccc(C)cc2)s1	n	47	n	x
CCCCN1CCC(CN2C(=O)C(=O)NC[C@@H]2Cc2ccccc2)CC1	n	n	n	n
CC1CCCC(NC(=O)COC(=O)c2cc3ccccc3oc2=O)C1C (stereo not given)	n	n	n	n
O=C(Nc1ccccc1)N1CCCCN2[C@H](C1)[C@H](c1ccc(-c3ccccc3)cc1)[C@@H]2CO	n	n	n	x
CC(C)NC(=O)N(C)C[C@H]1Oc2c(NC(=O)NC3CCCCC3)cccc2C(=O)N([C@@H](C)CO)C[C@H]1C	n	n	n	n
Cc1ccc(NC(=S)Nc2cccc3cnccc23)cc1	n	72	n	n
COc1ccccc1NC(=O)CN1CCCCCC1	n	n	n	n
COCCNC(=O)C[C@@H]1C[C@@H]2c3cc(NS(=O)(=O)c4ccc(F)cc4)ccc3O[C@@H]2[C@@H](CO)O1	n	n	n	n
COc1cc(NC(=O)CSc2c3c(nc4ccccc24)CCC3)cc(OC)c1OC	n	70	n	x
C[C@@H]1CN([C@@H](C)CO)C(=O)Cc2cc(NC(=O)CCCCCC(=O)Nc3ccccc3N)ccc2O[C@@H]1CN(C)Cc1ccc(-c2ccccc2)cc1	n	n	n	n
CN(C)C(=O)CSc1nc(-c2ccccc2)nc2c1CCCC2	x	x	n	76.6
OC1CCCCC1	x	67.4	n	n
O=C(Nc1ccc(F)c(Cl)c1)Nn1cnnc1	n	76.1	n	n
COc1ccc(Nc2ncnc3c2cnn3Cc2ccc(C)cc2)cc1	x	x	n	67.7
C[C@H](CO)N1C[C@H](C)[C@@H](CN(C)C(=O)c2ccccn2)Oc2ncc(-c3ccccc3F)cc2C1=O	n	20.8	n	n
C[C@H](CO)N1C[C@H](C)[C@@H](CN(C)Cc2ccc(Cl)c(Cl)c2)Oc2ccc(NC(=O)CCCCCC(=O)Nc3ccccc3N)cc2CC1=O	n	n	x	x
C[C@@H]1CN([C@@H](C)CO)C(=O)c2cc(NC(=O)c3ccccc3)ccc2O[C@@H](C)CCCCO[C@@H]1CN(C)S(=O)(=O)c1cccs1	n	45	n	x
